PGC1a acetyl up – raises PGC1a acetylation signal in U2OS cells. activation, % at 15.6 µM. 350,000 tested, 0.21% active. U2OS PGC1a acetylation AlphaScreen, overnight;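 active = every replicate reaching activation of at least 50%, whatever the mean replicate activation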;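 note: hits raise the AlphaScreen acetylation signal above neutral controls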
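System – flag-PGC1a/GCN5 U2OS cells · Quantity – 7000 U2OS cells per well · Signal – AlphaScreen proximity luminescence, anti-acetyl-lysine antibody · Schedule – overnight compound treatment, 37 °C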
The depositor's hits bear a star. The sample as a whole holds a higher share of hits than the screen did.

SMILES	PGC1a acetyl up
COc1ccc(S(=O)(=O)N2CCOCC2)cc1NC(=O)CCNC(=O)c1ccc([N+](=O)[O-])cc1	419*
CCn1c(=O)c2c(cnn2C)c2ccccc21	-30
C#CC(=O)N(c1cccc(OC)c1)C(C(=O)NC1CCCC1)c1cccs1 (stereo unspecified)	-93
CCCn1c(-c2ccccc2)cc(SC)c(C#N)c1=O	-93
O=C(CC1CC1)N[C@H]1CC[C@H](CCNS(=O)(=O)c2ccc(Cl)cc2)O[C@H]1CO	-53
O=C(C[C@@H]1C[C@@H]2c3cc(NC(=O)Nc4ccccc4F)ccc3O[C@@H]2[C@@H](CO)O1)NCc1ccc(Oc2ccccc2)cc1	-84
CC(=O)c1c(N2CCOCC2)nc(=O)n(-c2ccccc2)c1C	-44
O=P(CCCCCCCCCP(=O)(c1ccccc1)c1ccccc1)(c1ccccc1)c1ccccc1	-78
Cc1cccc(S(=O)(=O)N2C[C@@H]3N[C@H](C2)C3c2ccc(-c3ccccc3C)cc2)c1 (stereo partly specified)	166*
CCOC(=O)c1c(C)n(C)c2ccc(OCC(O)Cn3nc(C)c(Br)c3C)cc12 (stereo unspecified)	61*
Nc1nc(SCC(=O)Nc2ccccc2Sc2ccc(Cl)cc2)n[nH]1	89*
COc1cc(NC(=S)NN2CCOCC2)cc(OC)c1	-61
CSC1SCC2C(=O)N(C)C(C(C)C)C(=O)OCC(NC(=O)c3cnc4ccccc4n3)C(=O)NC(C)C(=O)N(C)C1C(=O)N(C)C(C(C)C)C(=O)OCC(NC(=O)c1cnc3ccccc3n1)C(=O)NC(C)C(=O)N2C (stereo unspecified)	-39
CCOC(=O)C1=CC[C@@H](c2ccc([N+](=O)[O-])cc2)N(S(=O)(=O)c2ccc(C)cc2)[C@H]1c1ccccc1	57*
O=C(N/N=C\c1ccc([N+](=O)[O-])o1)C1COc2ccccc2O1 (stereo unspecified)	117*
Cc1ccc(S(=O)(=O)N(C)C[C@H]2Oc3cc(C#Cc4ccncc4)ccc3S(=O)(=O)N([C@H](C)CO)C[C@H]2C)cc1	-44
COc1cc(CNCCN2CCOCC2)ccc1OCc1ccc(Cl)cc1Cl	-101
CNc1ccc2ncc(-c3ccc(OC)c(OC)c3)n2n1	-58
O=C(N/N=C/c1ccccc1C(=O)O)c1cccc(S(=O)(=O)Nc2cc(Cl)ccc2Cl)c1	-47
COC(=O)Nc1ccc(S(=O)(=O)N(CCO)CC(F)(F)C(F)F)cc1	62*
CCN(CC)C1CC(=O)N(c2ccc(Br)cc2)C1=O (stereo unspecified)	-41
CCCCCC(=O)N/N=C/c1ccc([N+](=O)[O-])o1	105*
COc1ccc(-c2ccc(C3[C@@H]4CN(Cc5cc(OC)cc(OC)c5)C[C@H]3N4)cc2)cc1 (stereo partly specified)	121*
Cc1cc(C)n2c(SCC(=O)NCc3ccco3)nnc2n1	63*
CO[C@H]1CN(C)C(=O)c2ccc(NC(=O)Nc3ccccc3F)cc2OC[C@@H](C)NC[C@@H]1C	-49
SMILES	PGC1a acetyl up
O=C(c1ccco1)N(Cc1ccc([N+](=O)[O-])cc1)c1ccc(Br)cc1	58*
C=CCNc1nnc(SC2CC(=O)N(c3ccc(OC)cc3)C2=O)s1 (stereo unspecified)	75*
Cc1ccc(CNC(=O)CCS(=O)(=O)c2cc3c(cc2Cl)NC(=O)CO3)cc1	15
CCOc1ccc(N(CC(=O)Nc2ccccc2OC)S(=O)(=O)c2ccccc2)cc1	-88
CCOC(=O)CCS(=O)(=O)c1nc(-c2ccccc2)cc(C(F)(F)F)n1	-68
O=C(c1ccc(Cl)cc1)C(Cn1cncn1)C(Sc1ccccc1)c1ccccc1 (stereo unspecified)	-61
CCOc1ccc(S(=O)(=O)/N=C(/Nc2ccc(C(C)=O)cc2)c2ccccc2)cc1	66*
COc1ccc([N+](=O)[O-])cc1NCc1ccccc1	84*
O=C(N/N=C/C(Br)=C/c1ccccc1)c1cc(-c2ccco2)[nH]n1	143*
N#C[C@H]1[C@H](c2ccc(C#CC3CCCC3)cc2)[C@H](CO)N1C(=O)Cc1ccccn1	-59
C[C@H](CO)N1C[C@H](C)[C@@H](CN(C)C(=O)Nc2ccc(F)cc2)Oc2ncc(C#CC3CC3)cc2C1=O	-47
COc1ccc(C#Cc2ccc([C@@H]3[C@H](CO)N4CCCCN(C(=O)Nc5ccc(F)cc5)C[C@@H]34)cc2)cc1	71*
Fc1ccc(CN(Cc2ccccc2)C(c2cccs2)c2nnnn2C2CCCCC2)cc1 (stereo unspecified)	-42
Cc1ccc(S(=O)(=O)N[C@@H]2C=C[C@H](CC(=O)NCCN3CCCCC3)O[C@@H]2CO)cc1	-58
CN(C)CCCNC(=O)CC1C[C@H](C(=O)N2CCCCC2)[C@@]2(CCc3ccccc3)c3[nH]c4ccccc4c3CCN2C1=O (stereo partly specified)	99*
CC1(C)OC(=O)C(=Cc2ccc[nH]2)C(=O)O1	-40
CN1/C(=C\C(=O)c2cccc(S(=O)(=O)N3CCCCC3)c2)C(C)(C)c2ccccc21	-40
CCn1cc([N+](=O)[O-])c(C(=O)NCc2ccc3c(c2)OCO3)n1	-42
CC1=CC=CC2=NC(=O)CC(C)(C(=O)N(CC(=O)NC3CCCC3)c3ccccc3C)N12 (stereo unspecified)	54*
O=S(=O)(C/C(=C/CO)S(=O)(=O)c1ccccc1)c1ccccc1	112*
COc1ccc(CC2=CC(=O)c3ccccc3C2=O)cc1	128*

Bioassay records deposited in PubChem BioAssay by Broad Institute.
